Measurements: ChEMBL document CHEMBL1122936, “Facile synthesis of platelet-activating factor and racemic analogues containing unsaturation in the sn-1-alkyl chain” (1985)
Each block holds one molecule with its values, some of them ahead of it.

Columns and labels:
Format in all cases: functional
Homo sapiens [1] = organism: Homo sapiens; assay: Desensitizing action on human PMN degranulation response, in the presence of FMLP (17 nM) at the dose of 60 nM
Outline: (§1)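 Human neutrophils (>96% PMN, <5 platelets/100 PMN, no erythrocytes) at 2.6×10^6 cells/mL in Hanks' buffer, 37 °C, 20 min. Preincubated 8 min with desensitizing agent in BSA, or BSA alone. Then cytochalasin B 5 μg/mL for 2–4 min, then challenge 5 min with 200 nM 1-O-hexadecyl PAF or 17 nM FMLP. Read-out is net β-glucuronidase release vs BSA-pretreated cells, 14 experiments, unpaired t-test.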

Homo sapiens [2] = organism: Homo sapiens; assay: Effective dose for lysozyme release in human PMN was measured
Outline: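 Human PMN at 2.6×10^6 cells/mL in Hanks' buffer, 37 °C, 20 min. Cytochalasin B 5 μg/mL for 2–4 min, then racemic analogue challenge 5 min, on ice, spun 200g at 4 °C. Net lysozyme release = % of total minus unstimulated release. ED10 extrapolated for 10% net release from curves averaged over ≥5 dose-response experiments.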

Homo sapiens [3] = organism: Homo sapiens; assay: Desensitizing action on human PMN degranulation response, in the presence of PAF (200 nM) at the dose of 60 nM; outline: as §1
Oryctolagus cuniculus = organism: Oryctolagus cuniculus; assay: Effective dose for [14C]5-HT release in prelabeled rabbit platelets was measured; conditions: read-out: ED50 (the source's name)
Outline: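 Rabbit platelet-rich plasma labeled with [14C]serotonin 1.0 μCi/mL, 37 °C, 15 min. Washed twice, then 5×10^7 platelets/0.2 mL in citrate-free Tyrode's (pH 7.3) with 1 mM Ca2+, 37 °C, 20 min. Challenged 1 min, stopped with formalin on ice, supernatant label counted as % of total cellular label. ED50 extrapolated for 50% release from curves averaged over ≥5 dose-response experiments.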

Homo sapiens [4] = organism: Homo sapiens; assay: Desensitizing action on human PMN degranulation response, in the presence of PAF (200 nM) at the dose of 10 nM; outline: as §1
Homo sapiens [5] = organism: Homo sapiens; assay: Desensitizing action on human PMN degranulation response, in the presence of FMLP (17 nM) at the dose of 10 nM; outline: as §1
Homo sapiens [6] = organism: Homo sapiens; assay: Desensitizing action on human PMN degranulation response, in the presence of PAF (200 nM) at the dose of 9 nM; outline: as §1
Homo sapiens [7] = organism: Homo sapiens; assay: Desensitizing action on human PMN degranulation response, in the presence of FMLP (17 nM) at the dose of 9 nM; outline: as §1
Homo sapiens [8] = organism: Homo sapiens; assay: Desensitizing action on human PMN degranulation response, in the presence of PAF (200 nM) at the dose of 17 nM; outline: as §1
Homo sapiens [9] = organism: Homo sapiens; assay: Desensitizing action on human PMN degranulation response, in the presence of FMLP (17 nM) at the dose of 17 nM; outline: as §1
Homo sapiens [10] = organism: Homo sapiens; assay: Desensitizing action on human PMN degranulation response, in the presence of PAF (200 nM) at the dose of 8 nM
Outline: (§2)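 Human neutrophils (>96% PMN, <5 platelets/100 PMN, no erythrocytes) in Hanks' buffer at 2.6×10^6 cells/mL, 37 °C, 20 min; preincubated 8 min with desensitizing agent (in BSA) or BSA alone, then cytochalasin B 5 μg/mL for 2–4 min, challenged 5 min (200 nM PAF or 17 nM FMLP). Supernatant assayed for net β-glucuronidase release, 14 experiments; unpaired t-test versus BSA.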

Homo sapiens [11] = organism: Homo sapiens; assay: Desensitizing action on human PMN degranulation response, in the presence of FMLP (17 nM) at the dose of 8 nM; outline: as §2

SMILES: CSCC[C@H](NC=O)C(=O)N[C@@H](CC(C)C)C(=O)N[C@@H](Cc1ccccc1)C(=O)O
- Degranulating activity (Homo sapiens [8]): 11.9
- Degranulating activity (Homo sapiens [9]): 6.2

SMILES: CCCCCCCCCCCCCCCCOCC(COP(=O)([O-])OCC[N+](C)(C)C)OC(C)=O (configuration not stated) [PLATELET ACTIVATING FACTOR]
- Degranulating activity (Homo sapiens [10]): -0.2
- ED10 (Homo sapiens [2]): 8 nM
- Degranulating activity (Homo sapiens [11]): 23.6
- EC50 (Oryctolagus cuniculus): 0.2 nM

The next lines start with results.

- EC50 (Oryctolagus cuniculus): 0.8 nM
SMILES: CCCCCCCCCCCCCCCCCCOCC(COP(=O)([O-])OCC[N+](C)(C)C)OC(C)=O (configuration not stated)
- Degranulating activity (Homo sapiens [1]): 22
- ED10 (Homo sapiens [2]): 60 nM
- Degranulating activity (Homo sapiens [3]): -1.2

- EC50 (Oryctolagus cuniculus): 0.5 nM
SMILES: CCCCCC/C=C\CCCCCCCCOCC(COP(=O)([O-])OCC[N+](C)(C)C)OC(C)=O (configuration not stated)
- Degranulating activity (Homo sapiens [4]): 1.4
- ED10 (Homo sapiens [2]): 10 nM
- Degranulating activity (Homo sapiens [5]): 29.5

- EC50 (Oryctolagus cuniculus): 0.3 nM
SMILES: CCCCC/C=C\C/C=C\CCCCCCCCOCC(COP(=O)([O-])OCC[N+](C)(C)C)OC(C)=O (configuration not stated)
- ED10 (Homo sapiens [2]): 9 nM
- Degranulating activity (Homo sapiens [6]): 0.1
- Degranulating activity (Homo sapiens [7]): 26.3

- EC50 (Oryctolagus cuniculus): 0.4 nM
SMILES: CCCCCCCC/C=C\CCCCCCCCOCC(COP(=O)([O-])OCC[N+](C)(C)C)OC(C)=O (configuration not stated)
- Degranulating activity (Homo sapiens [4]): 0.3
- ED10 (Homo sapiens [2]): 13 nM
- Degranulating activity (Homo sapiens [5]): 28.2
